According to ChEMBL document CHEMBL1134644 (J Med Chem, 2001):
pKi: −log10 of the molar value.

Columns and labels:
[1] = target: T1, Adenosine receptor A3 (Rattus norvegicus, UniProt P28647); assay: Binding affinity at rat adenosine A3 receptor in CHO cells; type: cell-based
T1 sequence (P28647 whole entry): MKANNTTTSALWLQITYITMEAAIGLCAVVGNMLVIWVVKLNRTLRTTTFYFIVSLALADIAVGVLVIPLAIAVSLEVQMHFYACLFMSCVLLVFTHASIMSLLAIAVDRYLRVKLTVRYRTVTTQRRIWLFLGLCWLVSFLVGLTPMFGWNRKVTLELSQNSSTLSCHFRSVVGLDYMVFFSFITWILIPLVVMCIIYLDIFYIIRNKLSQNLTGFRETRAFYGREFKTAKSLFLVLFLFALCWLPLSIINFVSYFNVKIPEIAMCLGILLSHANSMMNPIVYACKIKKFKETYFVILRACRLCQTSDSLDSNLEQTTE

[2] = target: T2, Adenosine receptor A1 (Rattus norvegicus, UniProt P25099); assay: Binding affinity at rat brain Adenosine A1 receptor
T2 sequence (P25099 whole entry): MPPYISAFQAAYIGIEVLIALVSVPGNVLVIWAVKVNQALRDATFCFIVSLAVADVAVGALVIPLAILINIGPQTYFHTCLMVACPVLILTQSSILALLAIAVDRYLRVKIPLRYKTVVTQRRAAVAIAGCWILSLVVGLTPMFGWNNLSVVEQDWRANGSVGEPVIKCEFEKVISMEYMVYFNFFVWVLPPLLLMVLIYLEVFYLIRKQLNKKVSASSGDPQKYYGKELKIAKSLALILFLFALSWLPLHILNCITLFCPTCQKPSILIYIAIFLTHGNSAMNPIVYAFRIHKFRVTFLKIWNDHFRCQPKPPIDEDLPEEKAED
In short: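 Rat cerebral cortex membranes labelled with [3H]R-PIA. Adenosine deaminase 3 units/mL present during membrane preparation, during a 30 min preincubation at 30 °C and during incubation. Filtration on GF/B filters. At least five competitor concentrations spanning 3 log units. […] Three independent experiments in duplicate.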

[3] = target: T3, Adenosine receptor A3 (Homo sapiens, UniProt P0DMS8); assay: Binding affinity at wild-type Adenosine A3 receptor expressed in COS-7 cells; type: cell-based
T3 sequence (P0DMS8 whole entry): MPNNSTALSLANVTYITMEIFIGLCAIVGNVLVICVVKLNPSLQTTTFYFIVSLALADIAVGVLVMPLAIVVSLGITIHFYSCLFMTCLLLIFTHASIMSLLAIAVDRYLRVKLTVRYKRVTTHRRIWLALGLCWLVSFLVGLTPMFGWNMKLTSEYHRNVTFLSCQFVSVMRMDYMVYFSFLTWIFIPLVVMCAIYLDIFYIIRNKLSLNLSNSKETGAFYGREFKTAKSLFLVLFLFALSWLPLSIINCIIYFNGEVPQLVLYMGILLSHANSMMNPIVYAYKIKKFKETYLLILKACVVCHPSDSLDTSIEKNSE

[4] = target: Adenosine receptor A3 (Homo sapiens, UniProt P0DMS8, H272E); assay: Binding affinity at Mutant (H272E) human adenosine A3 receptor expressed in COS-7 cells; type: cell-based
Sequence of Adenosine receptor A3 (Homo sapiens, UniProt P0DMS8, H272E) (P0DMS8 whole entry H272E): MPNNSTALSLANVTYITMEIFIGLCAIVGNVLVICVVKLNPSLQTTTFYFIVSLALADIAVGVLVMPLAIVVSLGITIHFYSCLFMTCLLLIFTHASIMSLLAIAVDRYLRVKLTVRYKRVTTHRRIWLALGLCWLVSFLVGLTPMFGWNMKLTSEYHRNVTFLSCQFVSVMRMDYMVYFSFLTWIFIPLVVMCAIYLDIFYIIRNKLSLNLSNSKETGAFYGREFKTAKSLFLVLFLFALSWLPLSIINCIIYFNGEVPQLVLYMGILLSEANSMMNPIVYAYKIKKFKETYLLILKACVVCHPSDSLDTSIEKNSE

[5] = target: T1, Adenosine receptor A3; assay: Binding affinity at rat adenosine A3 receptor in RBL-2H3 cells; type: cell-based
In short: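 Rat A3 receptors endogenously expressed in RBL-2H3 cells; displacement of [125I]AB-MECA at 1 nM in 50 mM Tris, 10 mM Mg2+, 1 mM EDTA, pH 8.0. Nonspecific binding defined with 100 μM R-PIA. Filtration on GF/B filters. At least five competitor concentrations. IC50 by nonlinear regression, converted to Ki by Cheng–Prusoff (Kd 1.46 nM). Three independent experiments in duplicate.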

Compound	pKi [2]	pKi [3]	pKi [4]	pKi [5]	pKi [1]
NCCNC(=O)[C@H]1O[C@@H](n2cnc3c(N)ncnc32)[C@H](O)[C@@H]1O	< 5.00				4.83
N[C@H]1[C@@H](O)[C@H](n2cnc3c(NCc4cccc(I)c4)ncnc32)O[C@@H]1CO	5.09	6.06	6.49		
Nc1ncnc2c1ncn2[C@@H]1O[C@H](CO)[C@@H](O)[C@H]1N	< 5.00	3.00	6.52	< 5.00	
Nc1nc(Cl)nc2c1ncn2[C@@H]1O[C@H](CO)[C@@H](O)[C@H]1O		6.19	4.94		
NC[C@H]1O[C@@H](n2cnc3c(N)ncnc32)[C@H](O)[C@@H]1O	< 5.00	3.00	6.37	< 5.00	
Nc1nc2ccc(Cl)cc2c2nc(-c3ccco3)nn12 [CGS-15943]		6.60	5.49		

Second part, led by results:

pKi [2]	pKi [3]	pKi [4]	pKi [5]	Compound	pKi [1]
< 5.00	9.27	9.72	< 5.00	N[C@@H]1[C@@H](O)[C@H](n2cnc3c(NC4CCCC4)ncnc32)O[C@@H]1CO	
< 5.00	6.35	7.12	4.08	Nc1ncnc2c1ncn2[C@@H]1O[C@H](CO)[C@@H](N)[C@H]1O	
< 5.00	6.89	7.48		N=C(N)N[C@H]1[C@@H](O)[C@H](n2cnc3c(N)ncnc32)O[C@@H]1CO	
5.17	8.34	8.64		CNC(=O)[C@@H]1C[C@H](N)[C@H](n2cnc3c(NCc4cccc(I)c4)nc(Cl)nc32)O1	5.47
